The values below come from PMC2944037 (Environmental toxicology and chemistry / SETAC, 2010).

Molecules are shown by their SMILES. “Also recorded” adds a separate entry of the source. Like-named read-outs stand apart in the source and are kept apart here.

For data set [1], the target named is alligator estrogen receptor alpha (aERα) (Alligator mississippiensis, UniProt Q765N7). The data set is described as follows: Cell-free competitive binding assay with baculovirus-expressed recombinant aERα. Set-up: species or system American alligator (Alligator mississippiensis). Particulars: for RBA, Alligator: IC50 of 17β-estradiol / IC50 of compound × 100; for Binder class, Alligator: aERα, displacement of [3H]E2 at highest soluble concentration; for E2 displaced from aERα: maximum displacement of radiolabeled E2; for Binding classification for aERα: non-binder <50% E2 displaced, equivocal binder 50% or greater but <80%.

The test system of a further data set is human MCF-7 cells. Particulars: proliferation of human MCF-7 cells; cited from earlier work.
Data set [2] has as its target T1, human estrogen receptor alpha (hERα) (Homo sapiens, UniProt P03372).
T1 sequence (P03372 1-595): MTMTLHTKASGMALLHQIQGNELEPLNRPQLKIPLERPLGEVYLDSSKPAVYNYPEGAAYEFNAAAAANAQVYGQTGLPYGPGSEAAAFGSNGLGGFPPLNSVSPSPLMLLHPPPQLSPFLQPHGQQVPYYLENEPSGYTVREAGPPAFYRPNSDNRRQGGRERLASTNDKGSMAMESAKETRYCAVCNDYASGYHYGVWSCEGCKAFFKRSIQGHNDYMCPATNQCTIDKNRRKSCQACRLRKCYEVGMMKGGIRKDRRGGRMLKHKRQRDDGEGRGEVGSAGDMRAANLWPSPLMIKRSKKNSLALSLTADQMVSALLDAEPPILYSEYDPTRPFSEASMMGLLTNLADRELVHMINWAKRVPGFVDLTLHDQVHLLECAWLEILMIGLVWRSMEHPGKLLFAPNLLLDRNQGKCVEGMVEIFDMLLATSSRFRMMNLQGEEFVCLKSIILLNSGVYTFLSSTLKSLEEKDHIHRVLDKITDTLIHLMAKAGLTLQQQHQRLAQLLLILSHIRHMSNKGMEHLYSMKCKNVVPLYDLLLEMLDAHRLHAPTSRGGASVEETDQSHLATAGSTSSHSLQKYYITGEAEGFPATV
The experiment in a line: Cell-free competitive binding assay with baculovirus-expressed recombinant hERα. Particulars: for Binder class, Human: hERα, displacement of [3H]E2 at highest soluble concentration; for E2 displaced from hERα: maximum displacement of radiolabeled E2; for Binding classification for hERα: non-binder <50% E2 displaced, equivocal binder 50% or greater but <80%; for RBA, Human: IC50 of 17β-estradiol / IC50 of compound × 100.

Data set [3] relates to alligator estrogen receptor (aER) derived from adult female alligator oviductal tissue. Particulars: cited from earlier work.
Data set [4] deals with human estrogen receptor (hER). Particulars: cited from earlier work.
Another data set concerns alligator embryos. The settings on record: cited from earlier work.
Another data set concerns the target hERα (Homo sapiens, UniProt P03372). The experiment in a line: CV1 transactivation assay with exogenous hERα. It counts as cell-based.
Another data set has as its system aERα. The data set is described as follows: CV1 transactivation assay with exogenous aERα. It counts as cell-based, American alligator (Alligator mississippiensis).
The next data set has as its system endogenous hERα and hERβ. The data set is described as follows: T47D-KBluc transactivation assay. It counts as cell-based, human. The procedure, abridged: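 Stably transfected T47D reporter line (endogenous ERα/ERβ, 3×-ERE-TATA-Luc) was plated at 10,000 cells/well and dosed after overnight culture for 24 h. […] After PBS rinse and lysis, luciferase RLU was read with D-luciferin and converted to log fold induction. One-way ANOVA was applied. There were two independent experiments, four wells per treatment.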

Another data set has as its system CV1 cells. The data set is described as follows: Cell distress observed in the CV1 transactivation assay. Format: cell-based, monkey. The settings on record: 30 μM.
For another data set, the system named is T47D-KBluc cells. The data set is described as follows: Cytotoxicity observed in the T47D-KBluc assay. It counts as cell-based, human. The settings on record: 30 μM.
The next data set concerns hER. The settings on record: read-out: EC50, hER agonist; cited from earlier work.

As for `Clc1ccc(C(c2ccccc2Cl)C(Cl)(Cl)Cl)cc1` (centres unmarked) [o,p′-DDT, 1-Chloro-2-[2,2,2-trichloro-1-(4-chlorophenyl)ethyl]benzene], in [1], the IC50 was 977 nM and the “RBA, Alligator” value is 0.08.
With `CCNc1nc(Cl)nc(NC(C)(C)C#N)n1` [Cyanazine, cyanazine], in data set [1], the “Binder class, Alligator” value was “NB (Non-binder: displaced less than 50% 17b-estradiol at the highest soluble concentration.)”. Further, the “Activity in the E-screen assay” value in the data set on human MCF-7 cells was “inactive”.
For the molecule `ClC1=C(Cl)[C@]2(Cl)[C@H]3[C@H]([C@H](Cl)C(Cl)[C@@H]3Cl)[C@@]1(Cl)C2(Cl)Cl` (stereo partly drawn) [trans-Nonachlor], in data set [2], the “Binder class, Human” value was “NB (Non-binder: displaced less than 50% 17b-estradiol at the highest soluble concentration.)”; the “E2 displaced from hERα” value was found to be 48%; the “Binding classification for hERα” value is “non-binder”. In [1], the “RBA, Alligator” value stood at 0.005; the “Binder class, Alligator” value is listed as “EB (Equivocal binder: displaced greater than 50%, but less than 80% at the highest soluble concentration.)”; the “E2 displaced from aERα” value is 68%; the “Binding classification for aERα” value was “equivocal binder”.
Regarding `CCNc1nc(Cl)nc(NC(C)C)n1` [Atrazine], the “Binding to hERα” value in data set [2] (at concentrations up to 100 μM) was “not able to bind”. Moreover, the “Binding classification for hERα” value in [2] was “not able to bind; also recorded: non-binders”. Moreover, the “Binding to aERα” value in data set [1] (at concentrations up to 100 μM) is listed as “not able to bind”. Moreover, in data set [1], the “Binding classification for aERα” value was “not able to bind; also recorded: non-binders”. In [3], the “Binding to oviduct-derived aER” value is reported as “able to bind”. Further, in the data set with human MCF-7 cells, the “Activity in the E-screen assay” value is “inactive”. In addition, the “Binding to hER” value in [4] is “do not bind”. For the same molecule, the Sex reversal result in the data set with alligator embryos (33°C, stage 21, single topical egg exposure to 0.14, 1.40, or 14.0 ppm) is listed as “no sex reversal at any concentration”. For the same molecule, in the data set on alligator embryos (in ovo exposure), the Gonadal aromatase activity result is “did alter gonadal aromatase activity” and the “Plasma E2 concentrations” value is recorded as “not plasma E2 concentrations”.
On to `ClC(Cl)=C(c1ccc(Cl)cc1)c1ccccc1Cl` [o,p′-DDE, 1-Chloro-2-[2,2-dichloro-1-(4-chlorophenyl)ethenyl]benzene], for which, in [2], the half-inhibitory concentration (IC50) was 219 µM; the “RBA, Human” value was found to be 0.003; the “Binder class, Human” value is on record as “EB (Equivocal binder: displaced greater than 50%, but less than 80% at the highest soluble concentration.)”; the “Binding classification for hERα” value is reported as “equivocal binders”. For the same molecule, in data set [1], the IC50 is 85100 nM; the “Binder class, Alligator” value was “EB (Equivocal binder: displaced greater than 50%, but less than 80% at the highest soluble concentration.)”; the “Binding classification for aERα” value is on record as “equivocal binders”.
For `Clc1ccc(C(c2ccc(Cl)cc2)C(Cl)Cl)cc1` [p,p′-DDD, 1-Chloro-4-[2,2-dichloro-1-(4-chlorophenyl)ethyl]benzene], in [2], the “Binder class, Human” value is listed as “NB (Non-binder: displaced less than 50% 17b-estradiol at the highest soluble concentration.)” and the “Binding classification for hERα” value is “non-binders”. Moreover, in [1], the “Binder class, Alligator” value is given as “NB (Non-binder: displaced less than 50% 17b-estradiol at the highest soluble concentration.)” and the “Binding classification for aERα” value is recorded as “non-binders”.
Consider `ClC1=C(Cl)C2(Cl)C3C(Cl)C=CC3C1(Cl)C2(Cl)Cl` (centres unmarked) [heptachlor], for which the “Binding to oviduct-derived aER” value in [3] is listed as “able to bind”. Moreover, in the data set with human MCF-7 cells, the “Activity in the E-screen assay” value is “inactive”.
On to `CC(C)(c1ccc(O)cc1)c1ccc(O)cc1` [Bisphenol A, reference compound], for which, in data set [2], the “RBA, Human” value is recorded as 0.05. In [1], the 50% inhibitory concentration (IC50) was 1070 nM and the “RBA, Alligator” value was determined as 0.07.
As to `OC(c1ccc(Cl)cc1)(c1ccc(Cl)cc1)C(Cl)(Cl)Cl` [p,p′-Dicofol, p,p′-dicofol], in [2], the “RBA, Human” value is 0.001; the “Binder class, Human” value is reported as “EB (Equivocal binder: displaced greater than 50%, but less than 80% at the highest soluble concentration.)”; the “E2 displaced from hERα” value amounted to 58%; the “Binding classification for hERα” value is listed as “equivocal binder”. In data set [1], the “RBA, Alligator” value worked out at 0.02 and the “E2 displaced from aERα” value came out at 83%. Moreover, in data set [1] (read-out: IC50 for aERα), the 50% inhibitory concentration (IC50) was determined as 4000 nM. Moreover, on hERα (CV1 assay, hERα), the “Concentration eliciting maximal transactivation” value was 10 µM. For the same molecule, on hERα (CV1 cells), the “Transcription of estrogen responsive gene with hERα” value is “induced transcription”. For the same molecule, the “Concentration eliciting maximal transactivation” value in the data set with aERα (CV1 assay, aERα) stood at 10 µM. For the same molecule, the “Transcription of estrogen responsive gene with aERα” value with aERα (CV1 cells) is “induced transcription”. Besides, in the data set with aERα (read-out: EC50, transcriptional activation through aERα, CV1 cells, 3x-ERE-TATA-Luc), the concentration for a half-maximal effect (EC50) came to 2800 nM. Besides, in the data set with endogenous hERα and hERβ (T47D-KBluc assay), the “Concentration eliciting maximal transactivation” value was found to be 10 µM. The “Transcriptional activation of estrogen-dependent reporter” value in the data set on endogenous hERα and hERβ (T47D-KBluc cells) was “dose-dependent increase”. The concentration giving a half-maximal response (EC50) in the data set on endogenous hERα and hERβ (read-out: EC50, transcriptional activation through hER, T47D-KBluc cells) was 1500 nM. For the same molecule, the “Cell distress (increase in detached cells)” value in the data set with CV1 cells was “cell distress”. In the data set on T47D-KBluc cells, the “Cytotoxicity (cell detachment, cytopathology)” value is given as “toxic to the cells”. Further, in the data set with hER, the half-maximal effective concentration (EC50) is 1600 nM.
As to `ClC(Cl)=C(c1ccc(Cl)cc1)c1ccc(Cl)cc1` [p,p′-DDE, 1-Chloro-4-[2,2-dichloro-1-(4-chlorophenyl)ethenyl]benzene], in [2], the “Binder class, Human” value is reported as “NB (Non-binder: displaced less than 50% 17b-estradiol at the highest soluble concentration.)”; the “E2 displaced from hERα” value is recorded as ~0%; the “Binding classification for hERα” value was “non-binders”. Also, in data set [1], the “Binder class, Alligator” value is “NB (Non-binder: displaced less than 50% 17b-estradiol at the highest soluble concentration.)”; the “E2 displaced from aERα” value is ~28%; the “Binding classification for aERα” value is “non-binders”. Moreover, the Sex ratio entry in the data set with alligator embryos (100 ppb in ovo, 32°C (mixed sex ratio)) is “slight female sex bias”. Besides, the “Male to female sex reversal” value in the data set on alligator embryos (100 ppb in ovo, 33.5°C) is “no male to female sex reversal”.
For `OC(c1ccc(Cl)cc1)(c1ccccc1Cl)C(Cl)(Cl)Cl` (racemic) [racemic (±) o,p′-dicofol, o,p′-dicofol], the concentration giving a half-maximal response (EC50) with hER is 4200 nM.
In the case of `ClC1=C(Cl)C2(Cl)C3C(Cl)C(Cl)CC3C1(Cl)C2(Cl)Cl` (centres unmarked) [chlordane], the “Binding to oviduct-derived aER” value in data set [3] is “able to bind”. Further, in the data set with human MCF-7 cells, the “Activity in the E-screen assay” value is “inactive”.
Take `Cl[C@H]1[C@H](Cl)[C@@H](Cl)[C@@H](Cl)[C@H](Cl)[C@H]1Cl` [lindane]: in the data set on human MCF-7 cells, the “Activity in the E-screen assay” value was “inactive”.
On to `ClC1=C(Cl)[C@]2(Cl)[C@H]3[C@H]([C@H](Cl)C(Cl)[C@@H]3Cl)[C@@]1(Cl)C2(Cl)Cl` (stereo partly drawn) [cis-Nonachlor], for which, in data set [2], the “RBA, Human” value was 0.003 and the “Binder class, Human” value is given as “EB (Equivocal binder: displaced greater than 50%, but less than 80% at the highest soluble concentration.)”. Further, in data set [1], the “RBA, Alligator” value amounted to 0.006 and the “Binder class, Alligator” value is listed as “EB (Equivocal binder: displaced greater than 50%, but less than 80% at the highest soluble concentration.)”.
Take `CCc1cccc(CC)c1N(COC)C(=O)CCl` [alachlor]: the “Binding to oviduct-derived aER” value in data set [3] is given as “able to bind”. The “Activity in the E-screen assay” value in the data set with human MCF-7 cells is “inactive”. Besides, the “Binding to hER” value in [4] is “do not bind”.
Consider `OC(c1ccc(Cl)cc1)(c1ccccc1Cl)C(Cl)(Cl)Cl` (single isomer, unassigned; (-)) [(−) o,p′-dicofol, o,p′-dicofol], for which the EC50 with hER was 510 nM.
In the case of `C[C@]12CC[C@@H]3c4ccc(O)cc4C[C@@H](CCCCCCCCC[S+]([O-])CCCC(F)(F)C(F)(F)F)[C@H]3[C@@H]1CC[C@@H]2O` (some centres unmarked) [ICI, ICI 182,780, reference compound], in the data set on aERα (1 μM ICI + 10 nM E2, data not shown), the “Effect of ICI on E2-elicited transcriptional activation” value is recorded as “ablated”. The “Effect of ICI on E2-elicited transactivation” value in the data set on endogenous hERα and hERβ (1 μM ICI + 30 pM E2, data not shown) is “reversed”.
